Values belong to the compound of their own block, whether it stands above or below them. The source made the active and inactive calls. No cut-off for these calls is given here. Square brackets hold non-standard residues; d marks the D form. Peptide text beside a SMILES is read from it. * marks the point of attachment. NMeF = CN[C@@H](Cc1ccccc1)C(=O)O; Undecanoyl = CCCCCCCCCCC(=O)*; Cbz = O=C(OCc1ccccc1)*; NHOH = ON*
Tests used:
[1] = system: COS-7 (Chlorocebus aethiops); assay: Cytotoxicity in monkey COS-7 cells at 100 uM; settings: COS-7, 100 µM
[2] = molecular target: protein farnesyltransferase (Rattus norvegicus); assay: Inhibition of rat recombinant FTase by SDS-PAGE end point assay
[3] = Inhibition of rat recombinant Rab geranylgeranyltransferase iin presence of canine Rab7 and rat REP1 by NBD-FPP based continuous fluorimetric assay
Procedure, shortened: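 Continuous fluorometric assay in 96/384-well format: 3 μM Rab7, 3 μM REP1, 9 μM NBD-FPP and 400 nM RabGGTase, with or without inhibitor. IC50 was calculated from three independent measurements.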

[4] = organism: Rattus norvegicus; assay: Displacement of NBD-FPP from rat recombinant Rab geranylgeranyltransferase by fluorescence titration
Procedure, shortened: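 Displacement titration: 400 nM NBD-FPP was pre-equilibrated with 550 nM RabGGTase. Inhibitor was added stepwise in 1 or 5 μM increments while NBD fluorescence was monitored. The end point was controlled by a final addition of GGPP to 4 μM.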

[5] = molecular target: geranylgeranyltransferase type-I (Rattus norvegicus); assay: Inhibition of rat recombinant GGTase-1 by SDS-PAGE end point assay
[6] = system: COS-7 (Chlorocebus aethiops); assay: Inhibition of recombinant Rab geranylgeranyltransferase expressed in COS-7 cells assessed as inhibition of geranylgeranylation of EYFP-Rab7 protein at 10 to 100 uM by Western blot relative to compactin
[7] = system: COS-7 (Chlorocebus aethiops); assay: Inhibition of recombinant Rab geranylgeranyltransferase expressed in COS-7 cells assessed as inhibition of geranylgeranylation of EYFP-Rab7 protein by Western blot; parameters: concentration or dose not given beside the values; settings: dose or concentration not given here
[8] = Inhibition of rat recombinant Rab geranylgeranyltransferase by SDS-PAGE end point assay
Procedure, shortened: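 End-point transfer of fluorescent prenyl analogues (NBD-GPP or NBD-FPP) to protein substrates was run for 10 min at varied inhibitor concentrations. Substrates were GST-KiRas for FTase, GST-RhoA for GGTase-I and Rab7 for RabGGTase. Reactions were quenched with SDS sample buffer and run on SDS-PAGE. Fluorescent bands were quantified by densitometry.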

[9] = Displacement of Mant-FPP from rat recombinant Rab geranylgeranyltransferase by co-titration based fluorescence assay
Procedure, shortened: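 RabGGTase was titrated into 300 nM Mant-FPP at several fixed inhibitor concentrations. Apparent Kd of Mant-FPP was obtained at each inhibitor level by quadratic fitting. Linear versus hyperbolic dependence of apparent Kd on inhibitor concentration was taken as competitive versus partially competitive binding.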

[10] = organism: Rattus norvegicus; assay: Inhibition of rat recombinant Rab geranylgeranyltransferase at 100 uM in presence of canine Rab7 and rat REP1 NBD-FPP based continuous fluorimetric assay
Procedure, shortened: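 Continuous fluorometric assay in 96/384-well format: 3 μM Rab7, 3 μM REP1, 9 μM NBD-FPP and 400 nM RabGGTase, with or without inhibitor. […] IC50 was calculated from three independent measurements.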

SMILES: O=C(CNC(=O)[C@H](Cc1cn(C(c2ccccc2)(c2ccccc2)c2ccccc2)cn1)NC(=O)c1coc(-c2ccccc2)n1)N[C@@H](Cc1c[nH]cn1)C(=O)O
IC50 [2]: 14 µM | IC50 [3]: 38 µM | inhibition [10]: 86% | IC50 [5]: 2.6 µM | IC50 [8]: 41 µM

SMILES: CCCCCCCCCCC(=O)N[C@@H](Cc1c[nH]cn1)C(=O)N[C@@H](Cc1c[nH]cn1)C(=O)N[C@@H](Cc1ccc(O)cc1)C(=O)NCCCCN
IC50 [3]: 5.2 µM

SMILES: CN(C(=O)[C@@H](Cc1c[nH]cn1)NC(=O)/C=C/c1ccc(-c2ccccc2)cc1)[C@H](CN[C@@H](Cc1ccc(O)cc1)C(=O)O)Cc1ccc(O)cc1
IC50 [3]: 22.7 µM

SMILES: Cc1nc(C(=O)NCC(=O)N[C@@H](Cc2ccccc2)C(=O)N[C@@H](Cc2c[nH]cn2)C(=O)O)c(C)o1
IC50 [3]: > 50 µM

SMILES: O=C(O)C(O)(Cc1cccnc1)P(=O)(O)O (configuration not stated)
Activity [6]: Dose-dependent effect | inhibition [7]: 70%

SMILES: Cc1nc(C(=O)NCC(=O)N[C@@H](Cc2ccccc2)C(=O)N[C@@H](Cc2cn(C(c3ccccc3)(c3ccccc3)c3ccccc3)cn2)C(=O)O)c(C)o1
IC50 [3]: 46 µM

SMILES: O=C(CNC(=O)[C@H](Cc1cn(C(c2ccccc2)(c2ccccc2)c2ccccc2)cn1)NC(=O)c1coc(-c2ccccc2)n1)N[C@@H](Cc1ccccc1)C(=O)O
IC50 [3]: 30 µM

SMILES: CCCCCCCCCCCOc1ccc(C(=O)N[C@@H](Cc2c[nH]cn2)C(=O)N[C@@H](Cc2c[nH]cn2)C(=O)N[C@@H](Cc2c[nH]cn2)C(=O)NCCCCN)cc1
IC50 [3]: 24 µM

SMILES: CCCCCCCCCCC(=O)N[C@@H](Cc1ccc(O)cc1)C(=O)N[C@@H](Cc1c[nH]cn1)C(=O)N[C@@H](Cc1ccc(O)cc1)C(=O)NCCCCN
IC50 [3]: 7.1 µM

SMILES: CCCCCc1ccc(CCC(=O)N[C@H](Cc2ccc(O)cc2)C(=O)N[C@@H](Cc2ccc(O)cc2)C(=O)N[C@@H](Cc2ccccc2)C(=O)O)cc1
IC50 [3]: 11 µM

SMILES: CCCCCCCCCCCOc1ccc(C(=O)N[C@@H](Cc2c[nH]cn2)C(=O)N[C@@H](Cc2ccc(O)cc2)C(=O)N[C@@H](Cc2ccccc2)C(=O)NCCCn2ccnc2)cc1
IC50 [3]: 12.3 µM | inhibition [10]: 7%

SMILES: O=C(CNC(=O)c1csc(-c2cccs2)n1)N[C@@H](Cc1ccccc1)C(=O)N[C@@H](Cc1cn(C(c2ccccc2)(c2ccccc2)c2ccccc2)cn1)C(=O)O
IC50 [3]: 36 µM

SMILES: CN(C(=O)[C@H](Cc1cnc[nH]1)NC(=O)OCc1ccccc1)[C@@H](Cc1ccccc1)C(=O)N[C@@H](Cc1c[nH]c2ccccc12)C(=O)NO (Cbz-His-[NMeF]-Trp-{NHOH})
Activity [6]: Dose-dependent effect | inhibition [7]: 70%

SMILES: CCCCCCCCCCCCCCC(=O)N[C@@H](Cc1c[nH]cn1)C(=O)N[C@@H](Cc1ccccc1)C(=O)N[C@@H](Cc1ccc(O)cc1)CN(C)CCc1ccccn1
IC50 [3]: 26 µM

SMILES: CC(C)(C)OC(=O)n1cnc(C[C@H](NC(=O)[C@H](Cc2ccccc2)NC(=O)CNC(=O)c2coc(-c3ccccc3)n2)C(=O)O)c1
IC50 [3]: > 50 µM

SMILES: CCC/C=C\c1ccccc1/C=C/C(=O)N[C@H](Cc1c[nH]cn1)C(=O)N(C)[C@H](CN[C@H](Cc1ccccc1)C(=O)O)Cc1ccc(O)cc1
IC50 [3]: 15.2 µM

SMILES: O=C(CNC(=O)c1csc(-c2cccs2)n1)N[C@@H](Cc1ccccc1)C(=O)N[C@@H](Cc1c[nH]cn1)C(=O)O
IC50 [3]: 41 µM

Further lines, with some results ahead:

IC50 [2]: 13 µM | IC50 [3]: 8.1 µM | Activity [4]: Active | IC50 [5]: 6.9 µM | IC50 [8]: 14 µM | Ki [9]: 5.3 µM
SMILES: O=C(CNC(=O)[C@H](Cc1c[nH]cn1)NC(=O)c1coc(-c2ccccc2)n1)N[C@@H](Cc1cn(C(c2ccccc2)(c2ccccc2)c2ccccc2)cn1)C(=O)O
Activity [1]: Non-toxic | Activity [6]: Dose-dependent effect | inhibition [7]: 70%

IC50 [3]: 22.7 µM | Activity [4]: Active | Ki [9]: 4.5 µM
SMILES: CN(C(=O)[C@@H](Cc1c[nH]cn1)NC(=O)OCc1ccccc1)[C@@H](Cc1ccccc1)C(=O)N[C@@H](Cc1ccc(O)cc1)C(=O)O

Activity [4]: Active | Ki [9]: 14.5 µM
SMILES: CN(C(=O)[C@H](Cc1cnc[nH]1)NC(=O)OCc1ccccc1)[C@@H](Cc1ccccc1)C(=O)N[C@@H](Cc1ccc(O)cc1)C(=O)NO
Activity [6]: Dose-dependent effect | inhibition [7]: 70%

IC50 [3]: 12.1 µM
SMILES: CCCCCCCCCCCOc1ccc(C(=O)N[C@@H](Cc2c[nH]cn2)C(=O)N[C@@H](Cc2c[nH]cn2)C(=O)N[C@@H](Cc2c[nH]cn2)C(=O)N(C)CCc2ccccn2)cc1

IC50 [3]: 15.6 µM
SMILES: CN(C(=O)[C@@H](Cc1c[nH]cn1)NC(=O)OCc1ccccc1OCc1ccccc1)[C@H](CN[C@@H](Cc1ccccc1)C(=O)O)Cc1ccc(O)cc1

IC50 [2]: 3.4 µM | IC50 [3]: 25 µM | IC50 [5]: 5.6 µM | IC50 [8]: 31 µM
SMILES: O=C(CNC(=O)c1coc(-c2ccccc2)n1)N[C@@H](Cc1ccccc1)C(=O)N[C@@H](Cc1cn(C(c2ccccc2)(c2ccccc2)c2ccccc2)cn1)C(=O)O

IC50 [3]: 3.9 µM
SMILES: CCCCCCCCCCC(=O)N[C@@H](Cc1ccc(O)cc1)C(=O)N[C@@H](Cc1c[nH]cn1)C(=O)N[C@@H](Cc1ccc(O)cc1)C(=O)OC (Undecanoyl-Tyr-His-Tyr-OMe)

IC50 [3]: > 100 µM
SMILES: CCCCC(=O)N[C@@H](Cc1c[nH]cn1)C(=O)N[C@@H](Cc1ccccc1)C(=O)N[C@@H](Cc1ccc(O)cc1)CN(C)CCc1ccccn1

Activity [4]: Dose-dependent effect | IC50 [8]: 10 µM | Ki [9]: 1.1 µM
SMILES: CCCCCCCCCCC(=O)N[C@@H](Cc1cnc[nH]1)C(=O)N[C@@H](Cc1c[nH]cn1)C(=O)N[C@@H](Cc1ccc(O)cc1)C(=O)N(C)CCc1ccccn1
Activity [6]: Dose-dependent effect | inhibition [7]: 70%

IC50 [2]: 98 µM | IC50 [3]: 2.8 µM | IC50 [5]: 97 µM | IC50 [8]: 8.8 µM
SMILES: CCCCCCCC(=O)N[C@@H](Cc1c[nH]cn1)C(=O)N[C@@H](Cc1ccccc1)C(=O)N[C@@H](Cc1ccc(O)cc1)CN(C)CCc1ccccn1

IC50 [2]: > 100 µM | IC50 [3]: 6.3 µM | Activity [4]: Active | IC50 [5]: > 100 µM | IC50 [8]: 4.3 µM | Ki [9]: 2.8 µM
SMILES: CCCCCCCCCCC(=O)N[C@@H](Cc1ccc(O)cc1)C(=O)N[C@@H](Cc1c[nH]cn1)C(=O)N[C@@H](Cc1ccc(O)cc1)C(=O)N(C)CCc1ccccn1
Activity [1]: Non-toxic | Activity [6]: Dose-dependent effect | inhibition [7]: 70%

IC50 [3]: > 100 µM | inhibition [10]: 80%
SMILES: CCCCCCCCCCC(=O)N[C@@H](Cc1c[nH]cn1)C(=O)N[C@@H](Cc1c[nH]cn1)C(=O)N[C@@H](Cc1ccc(O)cc1)C(=O)NCCc1ccccn1

IC50 [8]: 2.8 µM | Ki [9]: 5.4 µM
SMILES: CCCCCCCCCCC(=O)N[C@@H](Cc1c[nH]cn1)C(=O)N[C@@H](Cc1ccccc1)C(=O)N[C@@H](Cc1ccc(O)cc1)C(=O)N(C)CCc1ccccn1
Activity [6]: Dose-dependent effect | inhibition [7]: 70%

— ChEMBL document CHEMBL1153722, “Design, synthesis, and characterization of peptide-based rab geranylgeranyl transferase inhibitors” (J Med Chem, 2009)
